Source: PubChem
NF-kB expr up = compounds increasing NF-kB expression in human neuronal cells; NF-kB reporter expression; stronger effect = higher value; fold change at 12.5 µM; 190,000 tested, 1.6% active; in the data active = fold change above about 3.3
FLuc stim CS = firefly luciferase counter-screen for stimulation assays. P08659. ATPlite luciferase biochemical, luminescence, 10 min; 0 = ATP-free wells, 1 = DMSO control. activation factor at 10 µM. 200,000 tested, under 10 active. AID 1027;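 active = luciferase activation factor, scaled between plate controls, of at least 2 with compound at 10 µM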
Target sequence (P08659 whole entry, looked up): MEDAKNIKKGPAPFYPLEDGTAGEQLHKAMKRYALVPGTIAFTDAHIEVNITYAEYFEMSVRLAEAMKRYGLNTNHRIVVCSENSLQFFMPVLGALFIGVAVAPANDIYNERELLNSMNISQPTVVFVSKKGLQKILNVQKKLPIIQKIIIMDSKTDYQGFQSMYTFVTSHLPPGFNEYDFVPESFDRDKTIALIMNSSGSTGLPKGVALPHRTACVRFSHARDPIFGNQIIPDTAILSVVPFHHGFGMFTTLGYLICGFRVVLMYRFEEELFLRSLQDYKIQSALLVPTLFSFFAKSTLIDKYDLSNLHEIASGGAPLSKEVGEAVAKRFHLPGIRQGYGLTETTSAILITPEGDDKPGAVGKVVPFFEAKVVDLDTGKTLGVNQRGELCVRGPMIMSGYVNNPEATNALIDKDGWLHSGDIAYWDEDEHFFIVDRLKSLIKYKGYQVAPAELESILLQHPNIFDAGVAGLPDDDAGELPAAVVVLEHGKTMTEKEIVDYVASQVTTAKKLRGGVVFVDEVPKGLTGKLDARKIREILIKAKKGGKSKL
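Assay system: Luciferase/luciferin detection reagent, cell-free biochemical luciferase assay / Also added: ATP substrate / Schedule: 10 min at ambient temperature / Measured by: luminescence measurement of luciferase light output / Benchmarks: low control with PBS replacing ATP, high control enzyme plus ATP without compound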
STAT1 act = increases IFN-gamma driven STAT1 reporter signal | 200,000 tested, 2.6% active | activation (% of control), % at 5.5 µM | NIH 3T3 STAT1-luciferase reporter, luminescence; 100% = IFN-gamma alone, no compound | AID 932;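 active = activation above the screen-wide mean activation plus 3 SD, cut at about 130% in these data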
APP 5'UTR act = APP 5'UTR luciferase reporter activation. SH-SY5Y APP 5'UTR luciferase reporter, luminescence; zero percent = DMSO vehicle wells. activation, % at 2 µM. 190,000 tested, 1% active. AID 1276;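 active = activation above a set limit, based on mean plus 3 SD of controls, cut at about 140% in these data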
FLuc inhib CS = inhibits firefly luciferase, flagging false hits in luciferase inhibition screens. ATPLite firefly luciferase biochemical luminescence, 10 min. inhibition, % at 10 µM. 200,000 tested, 1.5% active;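 active = inhibition above about 50% when tested at 10 µM, limit read from the data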
Large screens that a line does not name were inactive. Most compounds without a hit are left out; they make up all but 4.3% or so of the library.

C(=C\c1nc(-c2ccncc2)no1)/c1ccccc1	STAT1 act 150 (no result: NF-kB expr up)
Cc1c(C(=O)NC(=S)NCC(C)C)oc2ccccc12	none
CCc1ccc(NC(=O)C(=O)NCC2CCCO2)cc1 (stereo not drawn)	STAT1 act 131
O=C(Nc1ccc(F)cc1)c1cnc(-c2ccccc2)nc1-c1ccccc1	STAT1 act 132.9
Cc1ccc(-c2nnc(Sc3nc4ccccc4o3)c3ccccc23)cc1	NF-kB expr up 4.9
c1ccc(-c2cnnc(N3CCCCC3)n2)cc1	STAT1 act 142.0
CC(C)(C)SCCNC(=O)c1ccc(Cl)c([N+](=O)[O-])c1	none
COC(=O)Cc1c(C)nc2nc(-c3cccnc3)[nH]n2c1=O	none
Cc1nc2nc(-c3ccc(Cl)cc3)[nH]n2c(=O)c1C	FLuc inhib CS 66
C/C(=N\NC(=O)c1nn(C)cc1Br)c1ccc(NC(=O)c2ccncc2)cc1	STAT1 act 131.3
CCOc1cc(CNc2ccc(CNc3ncn[nH]3)cc2)ccc1OCc1ccccc1	none
CC(C)n1c(Nn2cnnc2)nc2ccccc21	none
Cc1ccccc1CN(C)CC(=O)Nc1c(C)cccc1C(C)C	none
CN(C)/C=C/C(=O)c1ccc(-n2cccc2)cc1	FLuc inhib CS 85
COc1ccc(C(=O)NC(=O)Nc2cc(C)ccn2)cc1	APP 5'UTR act 159, FLuc inhib CS 92
COc1ccccc1N=C(C)C1=C(O)CC(c2ccccc2)CC1=O (stereo not drawn)	NF-kB expr up 3.5
CC(C)c1ccc2[nH]c3nc(SCC(=O)N4CCOCC4)nnc3c2c1	STAT1 act 131
COc1ccccc1NC(=O)COc1ccccc1C(=O)c1cnn(-c2ccccc2)c1	none
Cc1ccc(O)c(/C=N/NC(=O)c2[nH]ncc2Br)c1	NF-kB expr up 8.1, STAT1 act 131, FLuc inhib CS 74
COc1cc(OC)cc(-n2nnnc2SCC(=O)Nc2nc3c(s2)CCCC3)c1	none
Cc1nc2ccccc2c(=O)n1/N=C/c1c(O)ccc2ccccc12	none
Cc1cc(C)n(CC(=O)c2cccc(N)c2)n1	none
O=c1c2ccccc2nc2ccc(NCc3cccs3)nn12	NF-kB expr up 3.4, FLuc inhib CS 59
Cc1nn(C)c(C)c1Nc1ccc(N2C(=O)C3CC=CCC3C2=O)cc1[N+](=O)[O-] (stereo not drawn)	none
O=C(Nc1ccc2c(c1)OCCO2)c1ccccc1F	NF-kB expr up 5.2, APP 5'UTR act 146, FLuc inhib CS 76
Cc1cc(NC(=O)CSc2nc(CC(C)(C)C)nc3c2c(=O)n(C)c(=O)n3C)no1	none
CC1CC(C)CN(c2ncnc3c2cnn3-c2ccc(Cl)cc2)C1 (stereo not drawn)	APP 5'UTR act 233
COc1cccc(CC2(CO)CCCN(Cc3c(C)cc(C)cc3-n3cccn3)C2)c1 (stereo not drawn)	none
Cc1ccc(C(=O)N/N=c2\sc3ccccc3n2C)cc1	none
O=C(CCN1CCC(c2ccccc2)C1)c1cccs1 (stereo not drawn)	none
O=C(CCSc1ccccc1)NC1CCCCCC1	STAT1 act 144
Cc1nc2cc(NC(=O)Nc3cccc4ccccc34)ccc2n1C	STAT1 act 145, FLuc inhib CS 56
CC(C)c1ccc(-n2nc3ccc(N)cc3n2)cc1	NF-kB expr up 4.9, FLuc inhib CS 87
C=C(C)COc1ccc2c3c(c(=O)oc2c1OCC(=C)C)CCC3	NF-kB expr up 3.5
CCCc1nc2ccc(NC(C)=O)cc2c(=O)n1Cc1ccc(Cl)cc1	NF-kB expr up 3.66, STAT1 act 142.6
CCOc1ccc(N(CC(=O)NCC2CCCO2)C(=O)CCC(=O)Nc2ccccn2)cc1 (stereo not drawn)	none
COc1cccc(Nc2c3c(nc4c(-c5ccccc5)c(C)nn24)CCC3)c1	none
CC(=O)Oc1ccc2c(=O)c(-c3ccccc3)coc2c1	STAT1 act 130.7
O=C(NCc1ccccc1)c1noc2c1CCCCC2	STAT1 act 130
O=c1c2c3c(sc2ncn1/N=C/c1ccc([N+](=O)[O-])o1)CCCC3	NF-kB expr up 4
O=C(Oc1ccccc1/C=C\C(=O)c1cc2ccccc2o1)c1ccccc1	NF-kB expr up 5.7, APP 5'UTR act 163
C/C(=N/OC(=O)c1c(F)cccc1F)c1nccs1	FLuc inhib CS 81.0
COCCn1c(N/N=C(C)/C=C/c2ccccc2)nc2c1c(=O)[nH]c(=O)n2C	none
CCSc1nnc(-c2ccc(OC)cc2)o1	none
CCC1CCCCN1C(=S)NC1CCCCC1 (stereo not drawn)	none
O=C(NC1CCCCCC1)c1cccc(N2CCCC2=O)c1	STAT1 act 130
CC(=O)N1c2ccccc2NC2=C(C(=O)CC(C)(C)C2)C1c1cccn1C (stereo not drawn)	none
COC(=O)c1ccccc1NC(=O)c1noc2c1CCCC2	none
O=C(CO/N=C/c1ccc2c(c1)OCO2)Nc1cccc(Br)c1	none
Cc1cc(=O)[nH]c(S/C=C/c2ccccc2)n1	NF-kB expr up 4.1, FLuc inhib CS 77
CCCCn1c(SCC(=O)Nc2cccc(OC)c2)nc2ccc(N3CCOCC3)cc2c1=O	none
O=C(CSc1nnc2c(n1)[nH]c1ccc(S(=O)(=O)N3CCOCC3)cc12)Nc1ccc(F)c(F)c1	none
O=C(Nc1ncc(Cc2ccc(SC(F)F)cc2)s1)c1ccccc1	NF-kB expr up 3.58
O=C(CSc1ccccn1)N1CCc2ccccc21	NF-kB expr up 3.5, STAT1 act 133
Cn1c(=O)c(C(=O)NCC2CCCO2)c(O)c2ccccc21 (stereo not drawn)	STAT1 act 129
CSc1ccccc1-c1nnc(-c2ccc(Cl)cc2Cl)o1	FLuc inhib CS 60
Oc1ccc(Cl)cc1-c1cc(-c2ccccc2)n[nH]1	none
Cc1cccc(C)c1NC(=O)COC(=O)c1cccnc1	none
CCC(=O)c1ccc(/C=C/c2nc3ccccc3n2C)o1	NF-kB expr up 4.82, FLuc inhib CS 78.9
O=C(Nc1cccnc1)c1ccc(-c2ccc(Cl)cc2)o1	FLuc inhib CS 66.2
CCOC(=O)CN1N=C(c2ccc(Cl)s2)CSC1=O	none
O=C(Nc1cccc(O)c1)c1noc2c1CCCCC2	FLuc inhib CS 86
Cc1ccc(-n2nc3ccc(NC(=O)c4ccco4)cc3n2)cc1	none
Cc1cccc(NC(=O)c2cnc3sccn3c2=O)c1	NF-kB expr up 5.5, APP 5'UTR act 167, FLuc inhib CS 60
CC(=O)N=c1sc2ccccc2n1C	none
COc1cccc2cc(NC(=O)C3CCCCC3)c(=O)oc12	STAT1 act 131
Cc1ccc(C(c2c(C)n(C)n(-c3ccccc3)c2=O)c2c(C)n(C)n(-c3ccccc3)c2=O)s1	none
O=C(/C=C/c1cccs1)N1CCN(c2ccccc2)CC1	none
CN(c1ccc(O)cc1)c1nc(-c2cccs2)cs1	NF-kB expr up 7, STAT1 act 141, APP 5'UTR act 173
